For 167 variants, yeast fitness results are on record in the RNAGym collection of RNA variant scans (doi:10.1126/science.aae0568).

Sequences and labels used below:
B1: tRNA (parent)
chain: GUUCCGUUGGCGUAAUGGUAACGCGUCUCCCUCCUAAGGAGAAGACUGCGGGUUCGAGUCCCGUACGGAACG

Variants at the floor of the assay were thinned out.

The variants in the series derive from B1. Kind of series: yeast fitness relative to wild type (ratio to wild type); higher = fitter; tRNA-Arg(CCU), competitive growth, 37 C, YPD. The gist of the method: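 Start and end populations of a pooled competition were compared by 100-nucleotide paired-end sequencing of gene amplicons. The Saccharomyces cerevisiae strains carried tRNA-Arg(CCU) gene variants at the native genomic locus, synthesised with a 3% per-site mutation rate at 69 sites, and competed in YPD at 37°C for 24 hours in six parallel replicates. Darwinian fitness relative to wild type was based on the change in genotype frequencies. Genotypes required ≥ 100 starting reads, and estimates < 0.5 were set to 0.5.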
As for U3A C5U G18C U54A G56A A70G, the yeast fitness is ≤ 0.5.

For the variant C29A A57C, the yeast fitness turned out to be 0.555.

U7A C27A G67A: the yeast fitness was ≤ 0.5.

For C30A C31G, the yeast fitness stood at 1.

For G12U A15G, the yeast fitness was found to be 0.814.

Take G9A C66G G68C: the yeast fitness was determined as 0.571.

Consider U3G A43G C55A, for which the yeast fitness was determined as 0.536.

As to C5G C11G A21C U28G C66U, the yeast fitness worked out at 0.605.

Turning to C5U C27G C31G, the yeast fitness was 0.679.

As to U28C C62U U64C, the yeast fitness amounted to 0.7.

Take U19A C27U U28C C55U: the yeast fitness was ≤ 0.5.

With A21G C27U C55A, the yeast fitness is 0.701.

As for U2A C60U A65U A70U, the yeast fitness was ≤ 0.5.

U3C C30A A69U: the yeast fitness came out at 0.745.

As to C29A G48A, the yeast fitness came out at 0.688.

For the variant U3A C11U C55G C60G, the yeast fitness was ≤ 0.5.

On to C11A C30U G56A A69C, for which the yeast fitness is ≤ 0.5.

For the variant G44A G50C, the yeast fitness is 0.623.

As to C33A G39C, the yeast fitness is 0.677.

Turning to G25A C60G C61A G63A, the yeast fitness was ≤ 0.5.

On to C31A C33A C55G A57U C66U G67A, for which the yeast fitness was ≤ 0.5.

For A21G A36G, the yeast fitness was 0.954.

In the case of U35C A45C C49A, the yeast fitness is ≤ 0.5.

As to C29G G52C, the yeast fitness was ≤ 0.5.

As for A42G A65U, the yeast fitness came out at 0.689.

For the variant A20G A43C C61U A70C, the yeast fitness is ≤ 0.5.

Regarding C4G C11G A36G C55U C61A, the yeast fitness worked out at 0.52.

For the variant U7A C46G A65U, the yeast fitness was 0.686.

In the case of G6C C66U, the yeast fitness was 1.01.

U3A G48C: the yeast fitness came out at 0.842.

For U3C C34A G44A G52A U53C C55U, the yeast fitness stood at 0.527.

On to A15G C24G G48C, for which the yeast fitness is ≤ 0.5.

Take G17A C22A A45U C66U: the yeast fitness was ≤ 0.5.

Turning to G10A A20U, the yeast fitness is 0.786.

Regarding U2G A15C C24U, the yeast fitness was 0.591.

U16A C29G G41C A45U: the yeast fitness is ≤ 0.5.

For U2A C46G C61U, the yeast fitness came to 0.804.

On to C5U A15U G17A G44C, for which the yeast fitness was ≤ 0.5.

On to U8A C22U A36U C49G A69C, for which the yeast fitness is 0.631.

As for U13C A20U, the yeast fitness was 1.12.

For the variant U3C A21G C49U, the yeast fitness came to 1.02.

G25A U64A: the yeast fitness stood at 0.901.

Regarding U2G G48A, the yeast fitness worked out at 0.94.

Consider C4G A40U A42C C61G, for which the yeast fitness was ≤ 0.5.

In the case of U3G C22A, the yeast fitness is 0.682.

As to C4G A42G A45U, the yeast fitness worked out at 0.67.

For the variant G6C G12A G58C C61U A69C, the yeast fitness was ≤ 0.5.

As to U13G U28C G38C, the yeast fitness is ≤ 0.5.

As to A20C C33U A43C G48C, the yeast fitness is 0.525.

As to A14C C49G U54C G63A, the yeast fitness was ≤ 0.5.

Turning to G18C U19C C29A C30G, the yeast fitness is ≤ 0.5.

As to U19C A21U C49U, the yeast fitness was determined as 0.966.

G52A U59A A69C A70C: the yeast fitness was 0.609.

Turning to C5A G41A A70G, the yeast fitness stood at 0.604.

On to U3A A15C U47C, for which the yeast fitness is ≤ 0.5.

Consider U2C U8C A21U C29U G39A G51C C60U C66G, for which the yeast fitness was ≤ 0.5.

C11A C29A G52C G68C: the yeast fitness is ≤ 0.5.

Regarding G9A U28A C60G, the yeast fitness is ≤ 0.5.

Take G38C G50A: the yeast fitness amounted to 0.734.

Take G9C A36G: the yeast fitness stood at 0.691.

As for A21G A45U, the yeast fitness turned out to be 0.902.

As for C46G C49A A69U, the yeast fitness was determined as 0.549.

A15G A20U C29G A43G A70U: the yeast fitness is ≤ 0.5.

Consider A15G A36G A43G A57U, for which the yeast fitness is ≤ 0.5.

C27G C30A: the yeast fitness is 0.632.

Take U19C C55G A65C: the yeast fitness is ≤ 0.5.

With A15U G25A C46U G56A, the yeast fitness was determined as 1.04.

Take G44A C46U G58C: the yeast fitness was determined as 1.08.

As for C4G C11G, the yeast fitness was 0.623.

C5U G51C G56C: the yeast fitness is ≤ 0.5.

As for C27G G41C, the yeast fitness came to 1.01.

Take G9A C31U A57C U64A G68A: the yeast fitness was ≤ 0.5.

In the case of U16A C34G, the yeast fitness came out at 0.683.

Regarding G17A C66U, the yeast fitness is 0.725.

G39A G68C A70G: the yeast fitness is ≤ 0.5.

Turning to U3G C27A A65U, the yeast fitness was ≤ 0.5.

In the case of C31G G52A U59A, the yeast fitness was ≤ 0.5.

Regarding U2G C34G G67U, the yeast fitness is ≤ 0.5.

For A57G G68C, the yeast fitness is 0.857.

In the case of G38A A42U, the yeast fitness was 0.661.

For the variant U2G C22U C24G C66U A70G, the yeast fitness is ≤ 0.5.

As to C29A U35C G50A, the yeast fitness was ≤ 0.5.

Take C31U U35C: the yeast fitness was determined as 0.851.

Take U26A A42U: the yeast fitness came out at 0.981.

In the case of C4U C11U A15G C34U, the yeast fitness was ≤ 0.5.

For the variant A20G C46U A57C, the yeast fitness amounted to 0.514.

Take C5G G17C C62U A65C: the yeast fitness came to 0.52.

On to A42G G52C C62A, for which the yeast fitness was ≤ 0.5.

G12A G48A C66U G67A: the yeast fitness was ≤ 0.5.

G25C C33U G50C: the yeast fitness is ≤ 0.5.

Take C24G G38A: the yeast fitness was determined as 0.519.

On to C11U A42U G67C, for which the yeast fitness worked out at 0.536.

Turning to G25A C49U, the yeast fitness worked out at 0.991.

On to U2A G39A U47A C49U U54A, for which the yeast fitness is ≤ 0.5.

For C5U G25A A40C, the yeast fitness was ≤ 0.5.

Regarding C22G C31G G58C G67C, the yeast fitness is ≤ 0.5.

Take G18C C22A A65G: the yeast fitness is ≤ 0.5.

In the case of A20U C29G G38C G39A A43C C60G A65C, the yeast fitness was ≤ 0.5.

As to A40G U53A C55G, the yeast fitness is ≤ 0.5.

C5A C22G C27G A36U A40C: the yeast fitness is ≤ 0.5.

Regarding C5U A21U U64A, the yeast fitness is ≤ 0.5.

Take C4G G17A G52A: the yeast fitness was ≤ 0.5.

With U7A C27U C30G G38C C49U A65G, the yeast fitness was determined as 0.664.

Take C4G G41A C66U: the yeast fitness came to 0.525.

With U3A C5G G67C, the yeast fitness is 1.

A40C G41C: the yeast fitness was found to be 0.56.

Regarding G48A G52A G67C, the yeast fitness turned out to be 0.536.

As for C30U G68U, the yeast fitness was 0.923.

Turning to U8C A20C, the yeast fitness amounted to 0.985.

Regarding A21U C24U C27A A37C A40U G67C, the yeast fitness came to 0.54.

As for A40C A69C, the yeast fitness is 0.765.

On to A21C A37U G51A, for which the yeast fitness is ≤ 0.5.

For the variant G58C U59C, the yeast fitness amounted to 0.948.

Consider U3A G9A U19A C61G, for which the yeast fitness is ≤ 0.5.

As for C4G U7A U26A A40C A42G G58C G68A, the yeast fitness is ≤ 0.5.

In the case of C11A G58A G68A A69U A70U, the yeast fitness was ≤ 0.5.

As for A40U A57G U64G, the yeast fitness is ≤ 0.5.

On to G17A C30U C49U, for which the yeast fitness is ≤ 0.5.

With A43U G52C C62A, the yeast fitness was ≤ 0.5.

In the case of U8A A21G C24A C30A A45U C49A, the yeast fitness was determined as 0.765.

Regarding C11U A36C C61U, the yeast fitness is ≤ 0.5.

Take A21C G44C A57G G68C: the yeast fitness was found to be 0.66.

As for U3A C33U A45C, the yeast fitness is ≤ 0.5.

As for C4U U16C G48C, the yeast fitness is 0.702.

Regarding U2G A15C C49U, the yeast fitness stood at 0.563.

C24U C31G G44A U64A: the yeast fitness is ≤ 0.5.

Turning to G6C G10A C27A, the yeast fitness turned out to be 0.586.

Regarding G25C C30G A36U C46U A65G, the yeast fitness was ≤ 0.5.

Consider G23C U32A, for which the yeast fitness worked out at 0.565.

As for A43G G48C C66G, the yeast fitness is ≤ 0.5.

Consider G12C G48C G58A, for which the yeast fitness was found to be 0.804.

Take U28A G56A: the yeast fitness stood at 0.796.

Consider U47C G63C C66U, for which the yeast fitness is ≤ 0.5.

Turning to U16C G52A, the yeast fitness is 0.713.

Take C27U C34G A57G C62A: the yeast fitness is ≤ 0.5.

Regarding U47C A57G, the yeast fitness stood at 0.921.

Regarding C31A C62G, the yeast fitness came to 0.651.

Regarding A14G C30G A57G, the yeast fitness is ≤ 0.5.

As to C27U A37U, the yeast fitness was determined as 0.626.

With G38C G39C C46U C66U A69U, the yeast fitness is ≤ 0.5.

For the variant C24U A36C U53C, the yeast fitness was ≤ 0.5.

Regarding U8C G17A G50A A69C, the yeast fitness is ≤ 0.5.

For the variant U7A G10A C33A A36C A70U, the yeast fitness was ≤ 0.5.

For C27U A43C A70U, the yeast fitness is 0.749.

With C5U C22G C29A A45U C55U, the yeast fitness was ≤ 0.5.

On to U3C G25C A37U G44A, for which the yeast fitness was 0.705.

As to C5G G41C G67C, the yeast fitness amounted to 0.631.

Regarding C34A C49A U59G, the yeast fitness was 0.654.

As for A20G U64C, the yeast fitness turned out to be 0.929.

Consider U13A A37C G41A U47A U59C, for which the yeast fitness was ≤ 0.5.

On to U7A A21C U54C C61G, for which the yeast fitness was ≤ 0.5.

On to U47C G56A, for which the yeast fitness was determined as 0.999.

With C30G C31G C33G A37C, the yeast fitness is ≤ 0.5.

Regarding A40C A45C A70U, the yeast fitness was ≤ 0.5.

Regarding G6A A36G, the yeast fitness turned out to be 0.89.

Consider A57C C61U, for which the yeast fitness is 0.656.

C5G A36C G41C: the yeast fitness was ≤ 0.5.

As for G6A C29U C33G G67A, the yeast fitness was ≤ 0.5.

Turning to G6A U8C C62U G67A, the yeast fitness is ≤ 0.5.

Turning to U3G U13C C22A G25C C33U A69C, the yeast fitness is ≤ 0.5.

Take U3A G51C: the yeast fitness was ≤ 0.5.

For the variant U2C C31G U35A G63A, the yeast fitness was ≤ 0.5.

In the case of U3G C4G G6C C29A A36C G52C U64C, the yeast fitness was ≤ 0.5.

On to U54C C55G A57U C62U, for which the yeast fitness was ≤ 0.5.

Take A37G G52C: the yeast fitness was ≤ 0.5.

Consider U13C C24G G38C, for which the yeast fitness was 0.592.

As for G6C C22A C31G A70C, the yeast fitness is ≤ 0.5.
